High-throughput results: PubChem, several laboratories
In the library only some 2.2% were active in any assay of this set; here they are far more common.
FLuc act counter: FLuc activators, initial screening, artefact control for FLuc-dependent activation tests, biochemical, ATPlite luminescence | Luciferin 4-monooxygenase (Photinus pyralis), P08659 | ATPlite luciferase biochemical, 10 min; 0 = ATP-free wells, 1 = DMSO control | activation factor at 10 µM | 200,000 tested, under 10 active | AID 1027, 2008;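 active means luciferase activation factor, scaled between plate controls, of at least 2 with compound at 10 µM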
Target sequence (P08659 whole entry, looked up): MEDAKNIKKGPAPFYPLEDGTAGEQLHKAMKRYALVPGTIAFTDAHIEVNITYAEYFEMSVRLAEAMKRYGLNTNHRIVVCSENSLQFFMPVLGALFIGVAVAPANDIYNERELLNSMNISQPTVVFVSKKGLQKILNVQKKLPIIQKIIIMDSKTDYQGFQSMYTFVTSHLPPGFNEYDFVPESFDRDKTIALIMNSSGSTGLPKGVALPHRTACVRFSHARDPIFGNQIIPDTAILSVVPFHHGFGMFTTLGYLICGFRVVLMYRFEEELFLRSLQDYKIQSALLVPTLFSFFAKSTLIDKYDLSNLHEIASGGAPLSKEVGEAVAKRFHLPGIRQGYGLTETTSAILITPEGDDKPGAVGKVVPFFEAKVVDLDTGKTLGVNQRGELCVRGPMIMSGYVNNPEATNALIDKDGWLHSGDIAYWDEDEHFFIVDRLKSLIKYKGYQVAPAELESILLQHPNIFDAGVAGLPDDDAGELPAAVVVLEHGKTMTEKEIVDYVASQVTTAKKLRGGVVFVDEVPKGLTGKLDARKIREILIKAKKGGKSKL
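test system = cell-free luciferase reagent | medium = PBS as buffer for the ATP substrate | dosing = test compounds dosed from 2 mM stocks in 100% DMSO | incubation = 10 min at ambient temperature | detection = luminescence measurement of luciferase light output | benchmarks = low control with PBS replacing ATP, high control enzyme plus ATP without compound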
FLuc inh counter: firefly luciferase enzyme inhibitors, primary screen, artefact control for luciferase-based inhibitor screens, biochemical, luminescence, ATPLite. 10 min. 200,000 compounds, 1.5% hits. AID 1006, 2008. Luciferin 4-monooxygenase (Photinus pyralis), P08659. inhibition, % at 10 µM;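 active means inhibition above about 50% when tested at 10 µM, limit read from the data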
PPC-1+TRAIL kill: compounds killing PPC-1 cancer cells with TRAIL present, primary screen, TRAIL potentiator project, ATPLite luminescence, uHTS. PPC-1 cells + TRAIL, ATPLite viability luminescence. cell killing (% activity), % at 4 µM or 5 µM. 220,000 compounds, 0.41% hits. AID 1443, 2008;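 active means cell killing above 50% in the first pass at 4 µM, then a duplicate retest at 5 µM averaging 50% or more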;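 further: plate controls were cells with TRAIL plus DMSO for no effect and medium-only wells lacking cells for full effect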
NF-kB expr up: activators of NF-kB expression in neurons, primary screen, cell-based, HTS; human neuronal cells, NF-kB reporter expression; hits give high values; fold change at 12.5 µM; 190,000 compounds, 1.6% hits; AID 1239, 2008; in the data active means fold change above about 3.3
C8 TRAIL sens: viability loss with TRAIL in NB7+C8 cells, primary screen, TRAIL sensitizer project, cell-based, ATPlite luminescence | inhibition (viability loss, TRAIL sensitization), % at 10 µM | 360,000 compounds, 1% hits | AID 624354, 2012;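 active means compounds causing at least 50% loss of cell viability in the single-dose screen, relative to plate controls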
APP 5'UTR act: activators of APP 5'UTR luciferase reporter, primary screen, SH-SY5Y cells. 190,000 compounds, 1% hits. SH-SY5Y APP 5'UTR luciferase reporter, luminescence; zero percent = DMSO vehicle wells. activation, % at 2 µM;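 active means activation above a set limit, based on mean plus 3 SD of controls, cut at about 140% in these data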
Active calls of the source: *; x = no result given.

SMILES	FLuc act counter	FLuc inh counter	PPC-1+TRAIL kill	NF-kB expr up	C8 TRAIL sens	APP 5'UTR act
CCCn1c(C)cc(C(=O)CN2C(=O)c3ccccc3S2(=O)=O)c1C	x	x	x	x	58*	x
O=C(Nc1ccc(NC(=O)c2cccs2)cc1)c1cccs1	x	x	x	x	12	x
Cc1ccccc1CN1C(=O)CN(S(C)(=O)=O)CC1(C)C(=O)Nc1ccc2c(c1)OCCO2 (centres undefined)	x	x	x	x	-5	x
Cc1nn2c(-c3ccc(F)cc3)ccnc2c1Br	x	x	x	x	-2	x
CCC(C)NC(=O)c1cc2cc3ccc(OC)cc3nc2s1 (centres undefined)	0.4	59*	33	5*	47	214*
Cc1cccc(NC(=O)Nc2ccc(Oc3c(F)c(F)c(F)c(F)c3F)cc2)c1	1	-4	4	1.5	-25	-12
COc1ccc(C2=NOC(CNC(N)=S)C2)cc1 (centres undefined)	0.8	20	-4	4.3*	1	115
C=CCSC(=C(C#N)C#N)c1cc2c([nH]1)CCCC2	1	0	13	7.3*	-3	16
Cc1ccc(N2CS(=O)(=O)/C(=C/N(C)C)C2=O)cc1	0.4	57*	47	1.9	25	99
Cc1ccc(NC(=O)Nc2ccc(Cl)c(Cl)c2)nc1	x	x	x	x	11	x
Cc1cccc2cc(-c3nc4ccc(C(=O)O)cc4[nH]3)c(=O)oc12	x	x	x	x	54*	x
c1ccc(COc2cccc(-c3cc4nc(NCCCn5ccnc5)ccn4n3)c2)cc1	x	x	x	x	26	x
Cc1cc(C(=O)N2CCC2(C)C(=O)NS(=O)(=O)c2cccc(OC(F)F)c2)nn1C (centres undefined)	x	x	x	x	-10	x
CC[C@H](C)[C@@H]1NC(=O)[C@@H](CC(C)C)NC(=O)[C@H](C(C)C)NC(=O)[C@H]2CSSC[C@H](NC1=O)C(=O)N2	x	x	x	x	94*	x
CCN(CC(=O)N1CCc2ccccc2C1)S(=O)(=O)c1ccc2ccccc2c1	1.1	-6	23	1	55*	-17
COC(=O)c1ccc2nc(-c3ccc(C)cc3)c(Cc3cccc(Cl)c3)n2c1	x	x	x	x	25	x
CC1CCc2sc(-c3n[nH]c(=S)o3)cc2C1 (centres undefined)	0.4	57*	32	1.2	17	48
Cn1c(/C=C/c2ccc([N+](=O)[O-])o2)nc2ccccc2c1=O	1	-5	7	1.4	51*	-37
COc1ccc(OCC(=O)Nc2cccc(OC)c2)cc1	0.9	15	27	1.1	-2	16
C#CCOCCOCCOCCNc1nc(N2CCN(C(=O)CCCCCCCCCCNC(=O)[C@H]([C@@H](C)CC)n3cc(CCCCCN)nn3)CC2)nc(N2CCN(C(=O)CCCCCCCCCCNC(=O)[C@@H]([C@H](C)O)n3cc(C)nn3)CC2)n1	x	x	x	x	92*	x
COc1ccccc1/C=N/N1C(=O)C2C3C=CC(CC3)C2C1=O (centres undefined)	0.9	14	8	1.2	-1	11
Cc1ccc(/C=N/NC(=O)c2nn(C)cc2Cl)cc1	0.1	86*	43	2.1	68*	42
CCOC(=O)C1=CCC(c2cc3ccccc3[nH]2)NC1 (centres undefined)	x	x	x	x	12	x
COc1ccc(OC)c(-c2cc(C(=O)NCCCn3ccnc3)no2)c1	1.1	-9	-36	0.88	4	-6
COc1ccc(/C=C2\CN(Cc3ccccc3)C/C(=C\c3ccc(OC)c(O)c3)C2=O)cc1O	x	x	x	x	-12	x
SMILES	FLuc act counter	FLuc inh counter	PPC-1+TRAIL kill	NF-kB expr up	C8 TRAIL sens	APP 5'UTR act
C=CCn1c(/N=C/c2ccc3c(c2)OCO3)nc2ccccc21	0.3	72*	15	0.99	-2	2
Cc1ccc(CC(=O)Nc2nc3c(s2)CCCC3)cc1	1	-5	-7	3.4*	5	16
COc1cccc(-c2noc(-c3ccc(Cl)nc3)n2)c1	0.7	31	1	4.9*	22	124
CCC(N=c1cc(-c2ccc(OC)cc2)oc2ccc(C)cc12)C(=O)O (centres undefined)	0.9	10	14	3.1	-4	147*
Cc1ccc(C(=O)O/N=C(\N)c2nonc2N)cc1	0.2	84*	-7	1	-4	13
CCC(=O)N(C1=C(NC)C(=O)c2ccccc2C1=O)C(C)C	1	-3	50	0.89	37	-22
COC(=O)c1ccc(CCc2cc(O)ccc2O)cc1	x	x	x	x	47	x
COc1ccc(CN2C(=O)C(CC(=O)NCCc3ccccn3)CC(C(=O)N3CCCCCC3)=C2C)cc1 (centres undefined)	x	x	x	x	-12	x
COC(=O)[C@]12CCCCC=C1N(Cc1ccc(Cl)cc1Cl)C(=O)[C@H](CC(=O)NCCCCc1ccccc1)C2	x	x	x	x	20	x
Fc1cccc(-c2csc(-c3ccno3)n2)c1	x	x	-7	x	4	x
Cc1ccnc(NC(=O)/C=C/c2ccccc2[N+](=O)[O-])c1	0.3	73*	34	7.7*	x	142*
O=C(NCc1ccccc1)c1cc(C2CCCCN2C(=O)c2cccs2)on1 (centres undefined)	x	x	x	x	5	x
COc1ccccc1C(=O)Nc1nc(-c2ccc(S(=O)(=O)N3CCOCC3)cc2)cs1	1	-2	39	0.28	76*	-18
COc1ccc(C(CNC(=O)c2oc3ccc(OC)cc3c2C)N2CCCC2)cc1 (centres undefined)	x	x	x	x	3	x
CC1(C(=O)NS(=O)(=O)C2CC2)CCCN(C(=O)/C=C/c2ccccc2)C1 (centres undefined)	x	x	x	x	9	x
CCOC(=O)c1sc(NC(=O)c2cc3ccccc3o2)nc1C	0.5	52*	18	2.6	33	116
CC[n+]1c(/C=C/N(C)c2ccccc2)n(-c2ccccc2)c2ccc(-c3nc4ccccc4s3)cc21	x	x	x	x	91*	x
CCC(=O)Nc1cccc(C(=O)/C=C/c2ccccc2)c1	0.9	6	17	8.8*	-14	24
COc1cccc(CNC(=O)[C@@H]2CCCN2C(=O)[C@H]2CCCCN2C(=O)OC(C)(C)C)c1	x	x	x	x	-15	x
N/C(Cc1ccc(Cl)cc1Cl)=N\OC(=O)c1ccccc1	1	-5	-1	1	1	31
Oc1c(N=Nc2nn[nH]n2)ccc2ccccc12	x	x	x	x	45	x
Cc1ccccc1Oc1nc2ccccn2c(=O)c1/C=C(\C#N)C(=O)Nc1c(C)n(C)n(-c2ccccc2)c1=O	1	-4	-9	4.6*	-7	2
CCOc1ccc(-c2cnc3ccccc3n2)cc1	x	x	19	x	66*	x
O=C(N[C@H]1CC[C@H](CCNC(=O)C2CC2)O[C@@H]1CO)c1ccccn1	x	x	x	x	-3	x
Oc1cc(O)cc(-c2cc3ccc(O)cc3o2)c1	x	x	x	x	13	x
COc1ccc(C(=O)OCCc2ccc(O)cc2)cc1	0.8	21	9	6.7*	24	118
O=C1CSc2ccc(C(=O)N3CCCCC3)cc2N1	x	x	x	x	-9	x
CCCCNS(=O)(=O)c1cccc(NC(=O)[C@@H]2O[C@H](CO)[C@H](O)[C@H](O)[C@H]2O)c1	x	x	x	x	5	x
